Three compounds from ChEMBL document CHEMBL2150922, “A sulfoximine-based inhibitor of human asparagine synthetase kills L-asparaginase-resistant leukemia cells” (Bioorg Med Chem, 2012) can be followed below.

SMILES strings stand for the structures. Activity calls are given as the source filed them. The rule behind the calls is not given here.

Experiment [1] addresses T1, Asparagine synthetase [glutamine-hydrolyzing] (Homo sapiens, UniProt P08243).
T1 sequence (P08243 whole entry): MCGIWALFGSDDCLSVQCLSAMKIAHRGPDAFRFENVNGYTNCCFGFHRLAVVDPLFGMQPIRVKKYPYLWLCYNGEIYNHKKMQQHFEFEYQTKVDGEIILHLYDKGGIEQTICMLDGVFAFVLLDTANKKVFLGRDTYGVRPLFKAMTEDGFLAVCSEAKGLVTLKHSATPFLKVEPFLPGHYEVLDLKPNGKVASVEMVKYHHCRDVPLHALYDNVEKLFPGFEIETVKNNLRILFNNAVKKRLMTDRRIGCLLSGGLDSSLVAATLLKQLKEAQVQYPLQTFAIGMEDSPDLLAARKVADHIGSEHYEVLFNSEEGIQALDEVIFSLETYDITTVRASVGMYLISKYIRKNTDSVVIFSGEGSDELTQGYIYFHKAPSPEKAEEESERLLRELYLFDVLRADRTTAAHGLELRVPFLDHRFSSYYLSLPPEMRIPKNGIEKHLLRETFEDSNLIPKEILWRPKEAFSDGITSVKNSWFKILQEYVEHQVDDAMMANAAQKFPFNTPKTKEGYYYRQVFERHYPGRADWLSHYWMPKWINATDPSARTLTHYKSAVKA
Description: Inhibition of human recombinant ASNS expressed in Sf9 cells assessed as assessed as overall inhibition constant for ammonia dependent production of inorganic pyrophosphate by spectrophotometry analysis. In outline:
(§1)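 PPi formation was coupled to NADH loss at 340 nm over 20 min. Progress curves at fixed inhibitor levels were fitted, and Ki was taken from k versus [I] with Ka 0.1 mM. Duplicates.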

For experiment [2], the target named is T1, Asparagine synthetase [glutamine-hydrolyzing]. Description: Inhibition of human recombinant ASNS expressed in Sf9 cells assessed as assessed as initial inhibition constant for ammonia dependent production of inorganic pyrophosphate by spectrophotometry analysis. In outline: as §1
For experiment [3] the target is unchanged. Description: Inhibition of human recombinant ASNS expressed in Sf9 cells assessed as initial inhibition constant for glutamine dependent production of inorganic pyrophosphate by spectrophotometry analysis.
For experiment [4] the target is unchanged. Description: Inhibition of human recombinant ASNS expressed in Sf9 cells assessed as overall inhibition constant for glutamine dependent production of inorganic pyrophosphate by spectrophotometry analysis.
The subject of experiment [5] is MOLT-4. Briefly: Cytotoxicity against human ASNase-resistant MOLT4 cells assessed as cell viability at 130 uM after 48 hrs by MTS assay in presence of ASNase. It is filed as functional, cell-based. In outline:
(§2)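 MOLT-4R cells grown in RPMI 1640 with 10% heat-inactivated FBS and penicillin-streptomycin at 37°C under 5% CO2. Cells were exposed to 10-1000 µM inhibitor, with or without 1 U/mL ASNase, for 48 h. Read-out was MTS at 490 nm, as titer relative to untreated cells at t=0; mean ± SD of triplicates.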

Experiment [6] deals with MOLT-4. Briefly: Cytotoxicity against human ASNase-resistant MOLT4 cells assessed as cell viability after 48 hrs by MTS assay in absence of ASNase. It is filed as functional, cell-based. The gist of the method:
as §2

Experiment [7] deals with MOLT-4. Description: Cytotoxicity against human ASNase-resistant MOLT4 cells assessed as cell viability at 0.13 mM after 48 hrs by MTS assay in absence of ASNase. It counts as functional, cell-based. The gist of the method: as §2
Experiment [8] has as its system MOLT-4. Briefly: Cytotoxicity against human ASNase-resistant MOLT4 cells assessed as cell viability at 0.06 mM after 48 hrs by MTS assay in absence of ASNase. It is filed as functional, cell-based. In outline:
as §2

Experiment [9] concerns MOLT-4. Description: Cytotoxicity against human ASNase-sensitive MOLT4 cells assessed as cell viability at 130 uM after 48 hrs by MTS assay. It is filed as functional, cell-based. In outline: (§3)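 The ASNase-sensitive MOLT-4S line was kept in RPMI 1640 with 10% heat-inactivated FBS and penicillin-streptomycin at 37°C, 5% CO2. They were incubated 48 h with 10-1000 µM compound and no ASNase. Viability was measured by MTS (OD 490) relative to t=0 cell number; mean ± SD of triplicates.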

For experiment [10], the system named is MOLT-4. Description: Cytotoxicity against human ASNase-sensitive MOLT4 cells assessed as cell viability at 250 to 500 uM after 48 hrs by MTS assay. It counts as functional, cell-based. In outline: as §3
Experiment [11] has as its system MOLT-4. Briefly: Cytotoxicity against human ASNase-resistant MOLT4 cells assessed as cell viability at 250 uM after 48 hrs by MTS assay in presence of ASNase. It counts as functional, cell-based. In outline: as §2
The subject of experiment [12] is MOLT-4. Briefly: Cytotoxicity against human ASNase-resistant MOLT4 cells assessed as cell viability at 0.06 mM after 48 hrs by MTS assay in presence of ASNase. It counts as functional, cell-based. The gist of the method: as §2
The test system of experiment [13] is MOLT-4. Description: Cytotoxicity against human ASNase-resistant MOLT4 cells assessed as cell viability after 48 hrs by MTS assay in absence of ASNase relative to sulfoximine 1.
Experiment [14] deals with MOLT-4. Briefly: Cytotoxicity against human ASNase-resistant MOLT4 cells assessed as cell viability at >500 uM after 48 hrs by MTS assay in absence of ASNase.

Regarding `C[S+]([O-])(CCC(=O)O)=NP(=O)(O)OC[C@H]1O[C@@H](n2cnc3c(N)ncnc32)[C@H](O)[C@@H]1O` (mixture of isomers), the Ki came out at 310 nM in experiment [1], 3040 nM in experiment [2], 4500 nM in experiment [3] and 840 nM in experiment [4].
For `C[S+]([O-])(C[C@H](N)C(=O)O)=NP(=O)(O)OC[C@H]1O[C@@H](n2cnc3c(N)ncnc32)[C@H](O)[C@@H]1O` (mixture of isomers), the Ki in experiment [1] came out at 2.5 nM; in [2] it was 280 nM; in experiment [3], 1000 nM; in [4], 24 nM.
As to `C[S+]([O-])(CCN)=NP(=O)(O)OC[C@H]1O[C@@H](n2cnc3c(N)ncnc32)[C@H](O)[C@@H]1O` (mixture of isomers), the Ki in [1] worked out at 33 nM; in experiment [2] it was 450 nM; in experiment [3], 490 nM; in [4] it was 8 nM. Moreover, the outcome in the experiment on MOLT-4 [5], in the experiment on MOLT-4 [7], with MOLT-4 [9], in the experiment with MOLT-4 [10], in the experiment on MOLT-4 [11] and in the experiment on MOLT-4 [14] was Active. The Activity entry with MOLT-4 [6] was “Dose-dependent effect”. Moreover, the outcome with MOLT-4 [8] and in the experiment on MOLT-4 [12] was inactive. For the same compound, the “fold change (FC)” value in the experiment on MOLT-4 [13] came out at 7.
